Published values gathered from unrelated publications.
Each line is one published result; the experiments were not run side by side.
Effect on: cell growth or viability

COc1cccc2c1C(=O)c1c(O)c3c(c(O)c1C2=O)C[C@@](O)(C(=O)CO)C[C@@H]3O[C@H]1C[C@H](N)[C@H](O)[C@H](C)O1 — IC50 (LLC-PK11; neutral red; 48 h): 0.98 mg/L
Cc1cc2c(cc1N1C(=O)c3cccc4c(CCCO)ccc(c34)C1=O)n(C)c(=O)n2C (racemic) — GI50 (NCI-H526; resazurin): 6.86 µM
C[C@]12CC[C@H](O)CC1=CC[C@@H]1[C@@H]2CC[C@]2(C)C(n3cnc4ccccc43)=CC[C@@H]12 — GI50 (CWR22Rv1; MTT): 3.8 µM
COc1cc2c(cc1OS(N)(=O)=O)CCN(Cc1cccc(NS(C)(=O)=O)c1)C2 — GI50 (MDA-MB-231; WST-1; 96 h): > 100 µM
CSc1ccc(-c2nc3ccccc3[nH]2)cc1 — IC50 (MDA-MB-231; MTT; 48 h): 36.6 µM
COc1cc(OC)c2c(=O)cc(-c3ccccc3)oc2c1 — IC50 (HS27; MTT; 24 h): > 200 µM
COc1cc2c(cc1O)CCN(Cc1cc(OC)c(OC)cc1OC)C2 — GI50 (MDA-MB-231; WST-1; 96 h): 4.1 µM
COc1cc(OC)c2c(=O)cc(-c3ccc(N(C)C)cc3)oc2c1 — IC50 (HS27; MTT; 24 h): > 200 µM
COc1cc2c(cc1O)CCN(Cc1cccc(O)c1)C2 — GI50 (MDA-MB-231; WST-1; 96 h): > 100 µM
Fc1ccc(-c2nc3ccccc3[nH]2)cc1 — IC50 (MDA-MB-231; MTT; 48 h): > 100 µM
COc1cc2c(cc1O)CCN(Cc1cccc(OC(F)(F)F)c1)C2 — GI50 (MDA-MB-231; WST-1; 96 h): > 100 µM
Cc1ccc2nc(-c3ccc(Cl)cc3)[nH]c2c1 — IC50 (MDA-MB-231; MTT; 48 h): 27.1 µM
CCOC(=O)C(C(C)=O)=C1Sc2nc3ccc(S(=O)(=O)N4CCCC4)cc3nc2S1 — viability (MDA-MB-231; MTT; 3.125 µM; 24 h): 49.2%
CCc1cccc(CN2CCc3cc(O)c(OC)cc3C2)c1 — GI50 (MDA-MB-231; WST-1; 96 h): > 100 µM
O=C1CCCCC1=C1Sc2nc3ccc(S(=O)(=O)N4CCCC4)cc3nc2S1 — viability (MDA-MB-231; MTT; 50 µM; 24 h): 14.9%
COc1ccc(-c2nc3ccccc3n2Cc2ccccc2)cc1OC — IC50 (MDA-MB-231; MTT): 27.1 µM
COc1cc(OC)c2c(=O)cc(-c3ccc(Br)cc3)oc2c1 — IC50 (HS27; MTT; 24 h): > 200 µM
C[C@]12CC[C@H](O)CC1=CC[C@@H]1[C@@H]2CC[C@]2(C)C(c3cccnc3)=CC[C@@H]12 — GI50 (CWR22Rv1; MTT): 11.5 µM
Oc1cccc(-c2nc3ccccc3[nH]2)c1 — IC50 (MDA-MB-231; MTT; 48 h): > 100 µM
COc1cccc2c1C(=O)c1c(O)c3c(c(O)c1C2=O)C[C@@](O)(C(=O)CO)C[C@@H]3O[C@H]1C[C@H](N)[C@H](O)[C@H](C)O1 — viability (MDA-MB-231; MTT; 25 µM; 24 h): 16.2%
Cc1ccc2nc(-c3ccc(Cl)c(Cl)c3)n(Cc3ccccc3)c2c1 — IC50 (MDA-MB-231; MTT): 83.2 µM
COc1ccc(-c2cc(=O)c3c(OC)cc(OC)c(-c4c(OC)cc(OC)c5c(=O)cc(-c6ccc(OC)cc6)oc45)c3o2)cc1 — IC50 (HS27; MTT; 24 h): > 200 µM
C=CCn1c(-c2ccc(Cl)cc2)nc2ccc(C)cc21 — IC50 (MDA-MB-231; MTT): 30.1 µM
N#CC(C(=O)Nc1cccc(C(F)(F)F)c1)=C1Sc2nc3ccc(S(=O)(=O)N4CCCC4)cc3nc2S1 — viability (MDA-MB-231; MTT; 50 µM; 24 h): 18.4%
COc1cc(OC)c2c(=O)cc(-c3ccc(Br)cc3)oc2c1-c1c(OC)cc(OC)c2c(=O)cc(-c3ccc(Br)cc3)oc12 — IC50 (HS27; MTT; 24 h): > 200 µM
C=CC(=O)N1CCC[C@@H](n2nc(-c3ccc(Oc4ccccc4)cc3)c3c(N)ncnc32)C1 — GI50 (OCI-Ly3; ATP luminescence; 72 h): 19.3 µM
COc1cc2c(cc1O)CCN(Cc1cc(OC)c(OC)c(OC)c1)C2 — GI50 (MDA-MB-231; WST-1; 96 h): 0.62 µM
Fc1cccc(Cl)c1-c1nc2ccccc2[nH]1 — IC50 (MDA-MB-231; MTT; 48 h): 69 µM
COc1cc(OC)c2c(=O)cc(-c3ccccc3)oc2c1-c1c(OC)cc(OC)c2c(=O)cc(-c3ccccc3)oc12 — IC50 (HS27; MTT; 24 h): > 200 µM
COc1cc2c(cc1O)CCN(Cc1cccc(NS(C)(=O)=O)c1)C2 — GI50 (MDA-MB-231; WST-1; 96 h): > 100 µM
